In article PMC7321800 (Journal of immunology (Baltimore, Md. : 1950), 2020):
≈ marks a conversion by molar mass, not a printed value. Where “and” joins values, the source holds several entries; their conditions need not be identical. Equal values may be shown once. Entries after “also recorded” stand apart in the source; their conditions may differ. Read-outs that look alike come from different tables or passages of the source.

Experiments:
N. gonorrhoeae F62 ΔlgtD [1] = assay: Serum bactericidal assay with pooled normal human serum; format: cell-based, Neisseria gonorrhoeae; settings: CMP-NulO added 15 min before or 15 min after CMP-Neu5Ac; 3.3% and 10% NHS
[2] = target: T1, N. gonorrhoeae LOS sialyltransferase (Lst) (Neisseria gonorrhoeae, UniProt P72074); assay: Utilization of CMP-NulO as substrate by LOS sialyltransferase; format: biochemical; settings: transfer of NulO to LNnT LOS
N. gonorrhoeae H041 [3] = assay: Mouse vaginal colonization model, wild-type BALB/c mice; format: in vivo; settings: strain H041; for Efficacy in clearing gonococcal colonization: 10 µg intravaginally daily, wild-type BALB/c mice; for First day with significantly lower CFU counts than saline control: 10 µg/d intravaginally, two-way ANOVA, Dunnett
[4] = Stability of CMP-NulOs in solution; format: physicochemical
[5] = tested on: N. gonorrhoeae strain H041; assay: Mouse vaginal colonization model, human FH/C4BP transgenic mice; format: in vivo
Outline: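 Premarin-treated human FH/C4BP transgenic BALB/c mice, 6-8 weeks old and in diestrus, were infected intravaginally with strain H041 (n=6/group). Test compound was given intravaginally once daily, starting 2 h before infection; the 10 µg dose was given as 1 mg/ml in sterile H2O. Saline was the vehicle control. Bacterial burden was followed over time, and areas under the curve were compared by nonparametric rank sum test.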

N. gonorrhoeae H041 [6] = settings: intravaginal administration; cited from earlier work
N. gonorrhoeae [7] = assay: Mouse vaginal colonization model, Cmah−/− mice; format: in vivo
N. gonorrhoeae F62 ΔlgtD [8] = assay: Silver-stained SDS-PAGE of LOS; format: cell-based, Neisseria gonorrhoeae; settings: media containing CMP-NulO 100 µg/ml
Outline: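 F62 ΔlgtD was grown in liquid media with or without test compound. Protease K-treated (100 µg/ml) lysates were run on 16.5% Tris-Tricine gels with Tris-Tricine cathode buffer, and LOS was silver-stained. Slower LOS mobility than bacteria grown without test compound was taken to indicate NulO addition.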

[9] = target: T1, N. gonorrhoeae LOS sialyltransferase (Lst); settings: tested as CMP salts; cited from earlier work
[10] = tested on: FH purified from human plasma; assay: Factor H binding to bacteria by flow cytometry; settings: for FH binding (fluorescence) relative to that seen with Neu5Ac substituted LOS / Decrease in FH binding fluorescence relative to Neu5Ac: NulO capped LNnT LOS
N. gonorrhoeae F62 ΔlgtD [11] = settings: bacteria fed with the CMP salts; cited from earlier work
[12] = tested on: FH purified from human plasma; settings: compared with Neu5Ac; cited from earlier work
N. gonorrhoeae [13] = settings: cited from earlier work; for Eradication of oropharyngeal infection: men who have sex with men and commercial sex workers
N. gonorrhoeae [14] = settings: cited from earlier work
[15] = F62 ΔlgtD grown with the CMP-NulO

T1 sequence (P72074 whole entry): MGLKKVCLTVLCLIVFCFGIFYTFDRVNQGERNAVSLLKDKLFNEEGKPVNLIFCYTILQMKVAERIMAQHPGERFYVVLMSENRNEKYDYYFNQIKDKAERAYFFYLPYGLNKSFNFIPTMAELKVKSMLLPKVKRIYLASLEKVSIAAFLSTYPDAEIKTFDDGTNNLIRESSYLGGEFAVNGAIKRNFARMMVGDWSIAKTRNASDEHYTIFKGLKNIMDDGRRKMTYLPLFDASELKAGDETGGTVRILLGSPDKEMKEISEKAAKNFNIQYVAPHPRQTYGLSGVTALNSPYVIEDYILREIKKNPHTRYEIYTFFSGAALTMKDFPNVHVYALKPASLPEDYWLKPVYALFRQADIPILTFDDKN

SMILES: [N-]=[N+]=N[C@@H](C1O[C@](OP(=O)(O)OC[C@H]2O[C@@H](n3ccc(N)nc3=O)C(O)C2O)(C(=O)O)CC(O)[C@H]1O)[C@H](O)CO (stereo partly drawn) [CMP-Kdn7N3]
- Prevention of Neu5Ac-mediated serum resistance (N. gonorrhoeae F62 ΔlgtD [1]): ineffective in preventing CMP-Neu5Ac-mediated serum resistance
- Substrate for Lst [2]: served as substrates for Lst

SMILES: Nc1ccn([C@@H]2O[C@H](COP(=O)(O)O[C@@]3(C(=O)O)C[C@H](O)[C@@H](O)[C@H]([C@H](O)[C@H](O)CO)O3)[C@@H](O)[C@H]2O)c(=O)n1 [CMP-Kdn, CMP-ketodeoxynonulosonate]
- Prevention of Neu5Ac-mediated serum resistance (N. gonorrhoeae F62 ΔlgtD [1]): effectively prevented Neu5Ac-mediated serum resistance only when added first
- Efficacy in clearing gonococcal colonization (N. gonorrhoeae H041 [3]): equally efficacious; also recorded: as efficacious as CMP-Leg5,7Ac2
- First day with significantly lower CFU counts than saline control (N. gonorrhoeae H041 [3]): 2 days
- Substrate for Lst [2]: served as substrates for Lst

SMILES: CC(=O)N[C@@H]([C@@H]1O[C@](OP(=O)(O)OC[C@H]2O[C@@H](n3ccc(N)nc3=O)[C@H](O)[C@@H]2O)(C(=O)O)C[C@H](O)[C@H]1NC(C)=O)[C@@H](C)O [CMP-Leg5,7Ac2]
- Prevention of Neu5Ac-mediated serum resistance (N. gonorrhoeae F62 ΔlgtD [1]): blocked CMP-Neu5Ac-mediated serum resistance when added after CMP-Neu5Ac
- Efficacy in clearing gonococcal colonization (N. gonorrhoeae H041 [3]): equally efficacious
- First day with significantly lower CFU counts than saline control (N. gonorrhoeae H041 [3]): 1 days
- Percentage of intact CMP-NulO relative to t0 ([4]; 6 weeks at 4 °C, pH 7): Greater than 90%
- Percentage of intact CMP-NulO relative to t0 ([4]; 1 h, pH 4 (data not shown)): greater than 50%
- Percentage of intact CMP-NulO relative to t0 ([4]; 4 h, pH 4, 37 °C): 4%
- Percentage of intact CMP-NulO relative to t0 ([4]; 24 h at 37 °C, pH 5): about 54%
- Percentage of intact CMP-NulO relative to t0 ([4]; 3 days at 20 °C, pH 7): Greater than 90%
- Relative stability over all test conditions ([4]; descending order: CMP-Leg5,7Ac2, CMP-Neu5Ac9N3, CMP-Neu5Ac, CMP-Kdn, pH 4-7, 4-37 °C): most stable
- Efficacy ([5]; 1 µg/day intravaginally): ineffective
- Efficacy ([5]; 5 µg/day intravaginally): progressively increasing efficacy; also recorded: cleared infection significantly faster
- Efficacy ([5]; 10 µg/day intravaginally): progressively increasing efficacy; also recorded: cleared infection significantly faster
- Duration and burden of vaginal colonization of multidrug-resistant N. gonorrhoeae in mice (N. gonorrhoeae H041 [6]): decreased the duration and reduced the burden of vaginal colonization
- AUC (log10 CFU) (N. gonorrhoeae [7]; strain 398078, 10 µg daily): zero
- Detection of bacteria in treated animals on day 1 (N. gonorrhoeae [7]; strain 398078, swabs taken 24 h after infection, 10 µg daily): unable to detect
- Efficacy (rate of clearance and bacterial burden compared to saline) (N. gonorrhoeae [7]; strains F62 ΔlgtD and H041, 10 µg daily intravaginally): effective against both strains

SMILES: CC(=O)NC1C(OC(C)=O)CC(OP(=O)(O)OCC2OC(n3ccc(N)nc3=O)C(O)C2O)(C(=O)O)OC1C(O)C(O)CO (stereo not drawn) [CMP-Neu4,5Ac2]
- Migration of LOS on silver-stained 16.5% Tricine gel (N. gonorrhoeae F62 ΔlgtD [8]): no change in migration of LOS

SMILES: CC(=O)N[C@H]1[C@H]([C@H](O)[C@H](O)COC(C)=O)O[C@@](OP(=O)(O)OC[C@H]2O[C@@H](n3ccc(N)nc3=O)[C@H](O)[C@@H]2O)(C(=O)O)C[C@@H]1O [CMP-Neu5,9Ac2]
- Prevention of Neu5Ac-mediated serum resistance (N. gonorrhoeae F62 ΔlgtD [1]): rendered F62 ΔlgtD susceptible to 10% NHS, but not 3.3% NHS
- Efficacy in clearing gonococcal colonization (N. gonorrhoeae H041 [3]): ineffective

SMILES: CC(=O)N[C@H]1[C@H]([C@H](O)[C@H](O)CN=[N+]=[N-])OC(OP(=O)(O)OC[C@H]2O[C@@H](n3ccc(N)nc3=O)[C@H](O)[C@@H]2O)(C(=O)O)C[C@@H]1O (stereo partly drawn) [CMP-Neu5Ac9N3]
- Efficacy in clearing gonococcal colonization (N. gonorrhoeae H041 [3]): equally efficacious; also recorded: as efficacious as CMP-Leg5,7Ac2
- First day with significantly lower CFU counts than saline control (N. gonorrhoeae H041 [3]): 2 days

SMILES: CC(=O)N[C@H]([C@@H]1O[C@](OP(=O)(O)OC[C@H]2O[C@@H](n3ccc(N)nc3=O)[C@H](O)[C@@H]2O)(C(=O)O)C[C@H](O)[C@@H]1NC(C)=O)[C@H](C)O [CMP-Pse5,7Ac2]
- Utilization by Lst [9]: not utilized by Lst

SMILES: [N-]=[N+]=N[C@@H]([C@H](O)[C@H](O)[C@@H](O)CC(=O)C(=O)O)[C@H](O)CO [Kdn7N3, 3,7-dideoxy-7-azido-D-glycero-D-galacto-nonulosonic acid]
- FH binding (fluorescence) relative to that seen with Neu5Ac substituted LOS [10, 15]: ~ 60% and ~ 62%

SMILES: O=C(O)C(=O)C[C@H](O)[C@@H](O)[C@@H](O)[C@H](O)[C@H](O)CO [Kdn, 3-deoxy-D-glycero-D-galacto-nonulosonic acid]
- FH binding (fluorescence) relative to that seen with Neu5Ac substituted LOS [10, 15]: ~ 60% and ~ 62%
- Decrease in FH binding fluorescence relative to Neu5Ac [10]: ~ 40%

SMILES: CC(=O)N[C@@H]([C@@H]1O[C@](O)(C(=O)O)C[C@H](O)[C@H]1NC(C)=O)[C@@H](C)O [Leg5,7Ac2]
- Effect of NulO incorporation into LOS on bacterial resistance to complement (N. gonorrhoeae F62 ΔlgtD [11]): did not enhance bacterial resistance to complement
- Utilization by Lst [9]: utilized by Lst
- FH binding to gonococci with NulO capped LNnT LOS [12]: lack of detectable FH binding
- FH binding compared with unsialylated bacteria ([10]; F62 ΔlgtD grown with the CMP-NulO, NulO substituted LOS): did not bind FH above levels seen with unsialylated bacteria

SMILES: CC(=O)N[C@H]1[C@H]([C@H](O)[C@H](O)COC(C)=O)OC(O)(C(=O)O)C[C@@H]1O (stereo partly drawn) [Neu5,9Ac2]
- FH binding (fluorescence) relative to that seen with Neu5Ac substituted LOS [10, 15]: ~ 30%
- Decrease in FH binding fluorescence relative to Neu5Ac [10]: ~ 70%

SMILES: CC(=O)N[C@H]1[C@H]([C@H](O)[C@H](O)CN=[N+]=[N-])OC(O)(C(=O)O)C[C@@H]1O (stereo partly drawn) [Neu5Ac9N3]
- Effect of NulO incorporation into LOS on bacterial resistance to complement (N. gonorrhoeae F62 ΔlgtD [11]): did not enhance bacterial resistance to complement
- Utilization by Lst [9]: utilized by Lst
- FH binding to gonococci with NulO capped LNnT LOS [12]: lack of detectable FH binding

SMILES: CO[C@H](CO)[C@@H](O)[C@@H]1OC(O)(C(=O)O)C[C@H](O)[C@H]1NC(=O)CO (stereo partly drawn) [Neu5Gc8Me, reference compound]
- Utilization by Lst [9]: utilized by Lst
- FH binding to gonococci with NulO capped LNnT LOS [12]: lack of detectable FH binding

SMILES: O=C(CO)N[C@H]1[C@H]([C@H](O)[C@H](O)CO)OC(O)(C(=O)O)C[C@@H]1O (stereo partly drawn) [Neu5Gc, reference compound]
- Utilization by Lst [9]: utilized by Lst
- FH binding to gonococci with NulO capped LNnT LOS [12]: no impact

SMILES: CC[C@H]1OC(=O)[C@@](C)(F)C(=O)[C@H](C)[C@@H](O[C@@H]2O[C@H](C)C[C@H](N(C)C)[C@H]2O)[C@](C)(OC)C[C@@H](C)C(=O)[C@H](C)[C@H]2N(CCCCn3cc(-c4cccc(N)c4)nn3)C(=O)O[C@]12C [Solithromycin, solithromycin]
- Non-inferiority versus ceftriaxone plus azithromycin (N. gonorrhoeae [13]; phase III trial): failed to meet non-inferiority criteria

SMILES: C[C@@H]1CN2c3c(cc4c(N5C(=O)OC[C@@H]5C)noc4c3F)CC3(C(=O)NC(=O)NC3=O)[C@H]2[C@H](C)O1 [Zoliflodacin, zoliflodacin]
- Treatment of uncomplicated urogenital infections (N. gonorrhoeae [13]): appear promising
- Eradication of oropharyngeal infection (N. gonorrhoeae [13]): failures to eradicate oropharyngeal infection

SMILES: C=CC1=C(C(=O)O)N2C(=O)[C@@H](NC(=O)/C(=N\OCC(=O)O)c3csc(N)n3)[C@H]2SC1 [cefixime]
- MIC (N. gonorrhoeae [14]; strain SD-1): 0.125 µg/mL (≈ 0.276 µM)

SMILES: CO/N=C(\C(=O)N[C@@H]1C(=O)N2C(C(=O)O)=C(CSc3nc(=O)c(=O)[nH]n3C)CS[C@H]12)c1csc(N)n1 [ceftriaxone]
- MIC (N. gonorrhoeae [14]; strain CTX-r Spain): > 2 µg/mL
- MIC (N. gonorrhoeae [14]; strain H041 (WHO X)): 2 to 4 µg/mL
- MIC (N. gonorrhoeae [14]; strain SD-1): 0.094 µg/mL (≈ 0.169 µM)
- MIC (N. gonorrhoeae [14]; strain UMNJ60_06UM (NJ-60)): 0.38 µg/mL (≈ 0.685 µM)

SMILES: O=c1ccc2ncc(=O)n3c2n1C[C@H]3CN1CCC(NCc2cc3c(cn2)OCCC3)CC1 [gepotidacin]
- Treatment of uncomplicated urogenital infections (N. gonorrhoeae [13]): appear promising
- Eradication of oropharyngeal infection (N. gonorrhoeae [13]): failures to eradicate oropharyngeal infection
